Reference: ChEMBL document CHEMBL1153411, “Comparing anti-HIV, antibacterial, antifungal, micellar, and cytotoxic properties of tricarboxylato dendritic amphiphiles” (Bioorg Med Chem, 2009)
Values after ≈ are worked out from the molar mass of the structure shown.

Key:
[1] = test system: Lactiplantibacillus plantarum; assay: Antibacterial activity against Lactobacillus plantarum; assay type: functional
Summary of the method: (§1)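 Whole-cell growth-inhibition assays against L. plantarum or C. albicans, compounds added from aqueous triethanolamine stocks. Activity expressed as MIC99, the concentration giving complete inhibition of growth. Error ±1 twofold dilution.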

[2] = Critical micelle concentration in aqueous potassium hydroxide by conductivity measurement; assay type: physicochemical; conditions: buffer
Summary of the method: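 Measured in potassium hydroxide solutions at high pH so that only the trianion is present. Solutions stirred during conductivity measurement. CMC taken by least-squares fits of the linear portions of conductivity-versus-concentration plots on either side of the break.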

[3] = Ratio of EC50 for human HeLa cells to EC50 for HIV1 3B infected in human HeLa cells
[4] = Critical micelle concentration in aqueous triethanalamine using drop shape analysis by surface tension measurement; assay type: physicochemical; conditions: buffer
Summary of the method: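 Surface tension from pendent drops on an 18-gauge needle in triethanolamine/water 0.9% (wt/vol), with solution pH 8.0–9.5. Drop kept in a cuvette holding aqueous triethanolamine to maintain humidity, and camera magnification calibrated from needle tip width. CMC from the break in surface tension versus log concentration.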

[5] = Cytotoxicity against human epithelial cells by MTT assay; assay type: cell-based; conditions: Epithelial cell
Summary of the method: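 Same HeLa cells and same conditions as the infection assay, on a separate plate without virus. Viability measured by MTT reduction. EC50 by linear regression; SD ±10%.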

[6] = Critical micelle concentration in aqueous triethanalamine at pH 8.0 to 9.5 by fluorescence spectra measurement; conditions: buffer
[7] = Slope of log critical micelle concentration versus chain length n in aqueous potassium hydroxide by conductivity measurement; conditions: buffer
[8] = test system: Human immunodeficiency virus 1; assay: Antiviral activity against HIV1 3B with X4 trophism infected in human HeLa cells after 2 hrs by beta-galactosidase reporter gene assay; assay type: functional, organism-based; conditions: Human immunodeficiency virus 1, 3B
Summary of the method: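 CD4+, LTR-driven β-galactosidase HeLa cells exposed 2 h to HIV-1 IIIB plus serial compound dilutions. Virus and compound then washed out and cells cultured 48 h in RPMI 1640/10% FBS at 37 °C, 5% CO2. Lysate β-galactosidase measured by chemiluminescence, with virus-only wells as 100% infection. EC50 by linear regression; SD ±10%.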

Candida albicans = assay: Antifungal activity against Candida albicans; assay type: functional; summary of the method: as §1
Neisseria gonorrhoeae = assay: Antibacterial activity against Neisseria gonorrhoeae ATCC 31426 after 4 days by broth microdilution method; assay type: functional; conditions: ATCC 31426, 96 h
Summary of the method: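 Strain ATCC 31426 from chocolate agar (1% hemoglobin) colonies, grown 4 d in GC broth at 37 °C in an anaerobic jar with CO2 generator. Cells taken up in buffered saline gelatin and allowed to settle 4 h. Broth microdilution over 6.25 mg/mL down to 0.55 µg/mL. Plates incubated 4 d at 37 °C, in triplicate. MIC is the lowest concentration giving prominent visible decrease in turbidity; ±1 twofold dilution.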

[9] = Safety ratio of critical micelle concentration in aqueous potassium hydroxide to MIC99 for Candida albicans; assay type: toxicity; conditions: buffer
[10] = Critical micelle concentration in aqueous triethanalamine at pH 6.4 by fluorescence spectra measurement; assay type: physicochemical
Summary of the method: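 Measured in triethanolamine/water 0.9% (wt/vol) with pH adjusted to 7.4 or 6.4, using pyrene as micelle probe. Mixtures shaken at least 24 h. Excitation 334 nm, bandpasses 5/2.5 nm. CMC from emission intensities of the I1 (373 nm) and I3 (384 nm) peaks.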

[11] = Safety index, ratio of EC50 for human epithelial cells to MIC99 for Candida albicans; assay type: toxicity, cell-based, Epithelial cell
[12] = Safety ratio of critical micelle concentration in aqueous triethanalamine at pH 7.4 to MIC99 for Candida albicans; assay type: toxicity; conditions: aqueous triethanolamine
[13] = Solubility of compound in phosphate buffer at pH 7.2; assay type: physicochemical
[14] = Solubility of compound in triethanolamine solution; assay type: physicochemical

CCCCCCCCCCCCCCCCCCNC(=O)NC(CCC(=O)O)(CCC(=O)O)CCC(=O)O
MIC99 [1]: 1400 µM (≈ 760 µg/mL)
CMC [2]: 330 µM
Ratio EC50 [3]: 1.2
CMC [4]: 2200 µM
EC50 [5]: 280 µM
CMC [6]: 2300 µM
slope of logCMC vs n [7]: -0.3
EC50 [8]: 240 µM
MIC99 (Candida albicans): 1400 µM (≈ 760 µg/mL)
MIC99 (Neisseria gonorrhoeae): 130 µM (≈ 70.6 µg/mL)

CCCCCCCCCCCCCCCCCCCCCCNC(=O)NC(CCC(=O)O)(CCC(=O)O)CCC(=O)O
MIC99 [1]: 940 µM (≈ 563 µg/mL)
CMC [2]: 40 µM
Ratio EC50 [3]: 2.2
CMC [4]: 340 µM
EC50 [5]: 260 µM
CMC [6]: 400 µM
slope of logCMC vs n [7]: -0.3
EC50 [8]: 120 µM
MIC99 (Candida albicans): 2700 µM (≈ 1620 µg/mL)
MIC99 (Neisseria gonorrhoeae): 120 µM (≈ 71.9 µg/mL)

CCCCCCCCCCCCCCCCNC(=O)NC(CCC(=O)O)(CCC(=O)O)CCC(=O)O
Ratio [9]: 49
MIC99 [1]: 6000 µM (≈ 3090 µg/mL)
CMC [2]: 2300 µM
CMC [10]: 480 µM
Ratio EC50 [3]: 1.9
selectivity ratio [11]: 7
CMC [4]: 4900 µM
EC50 [5]: 350 µM
CMC [6]: 7100 µM
slope of logCMC vs n [7]: -0.3
selectivity ratio [12]: 83
EC50 [8]: 180 µM
MIC99 (Candida albicans): 47 µM (≈ 24.2 µg/mL)
MIC99 (Neisseria gonorrhoeae): 2800 µM (≈ 1440 µg/mL)

CCCCCCCCCCCCCCCCCCCCNC(=O)NC(CCC(=O)O)(CCC(=O)O)CCC(=O)O
MIC99 [1]: 1400 µM (≈ 799 µg/mL)
CMC [2]: 120 µM
Ratio EC50 [3]: 1.6
CMC [4]: 1400 µM
EC50 [5]: 210 µM
CMC [6]: 1300 µM
slope of logCMC vs n [7]: -0.3
EC50 [8]: 130 µM
MIC99 (Candida albicans): 2800 µM (≈ 1600 µg/mL)
MIC99 (Neisseria gonorrhoeae): 120 µM (≈ 68.5 µg/mL)

CCCCCCCCCCCCCCNC(=O)NC(CCC(=O)O)(CCC(=O)O)CCC(=O)O
MIC99 [1]: 6400 µM (≈ 3110 µg/mL)
CMC [2]: 8400 µM
Ratio EC50 [3]: 1.1
slope of logCMC vs n [7]: -0.3
EC50 [8]: 270 µM
MIC99 (Candida albicans): 1600 µM (≈ 779 µg/mL)
MIC99 (Neisseria gonorrhoeae): 12000 µM (≈ 5840 µg/mL)

CCCCCCCCCCCCCCCCCC(=O)NC(CCC(=O)O)(CCC(=O)O)CCC(=O)O
MIC99 [1]: 540 µM (≈ 277 µg/mL)
CMC [2]: 71 µM
CMC [4]: 11000 µM
CMC [6]: 11000 µM
slope of logCMC vs n [7]: -0.175
MIC99 (Candida albicans): 280 µM (≈ 144 µg/mL)
MIC99 (Neisseria gonorrhoeae): 2700 µM (≈ 1390 µg/mL)

CCCCCCCCCCCCCCCCCCCCCCOC(=O)NC(CCC(=O)O)(CCC(=O)O)CCC(=O)O
MIC99 [1]: 1300 µM (≈ 780 µg/mL)
Ratio EC50 [3]: 3.3
CMC [4]: 320 µM
EC50 [5]: 360 µM
CMC [6]: 330 µM
EC50 [8]: 110 µM
MIC99 (Candida albicans): 1300 µM (≈ 780 µg/mL)
MIC99 (Neisseria gonorrhoeae): 120 µM (≈ 72 µg/mL)

CCCCCCCCCCCCCC(=O)NC(CCC(=O)O)(CCC(=O)O)CCC(=O)O
MIC99 [1]: 610 µM (≈ 279 µg/mL)
CMC [2]: 3500 µM
EC50 [5]: 300 µM
slope of logCMC vs n [7]: -0.175
EC50 [8]: 740 µM
MIC99 (Candida albicans): 610 µM (≈ 279 µg/mL)
MIC99 (Neisseria gonorrhoeae): 12000 µM (≈ 5490 µg/mL)

CCCCCCCCCCCCCCCC(=O)NC(CCC(=O)O)(CCC(=O)O)CCC(=O)O
MIC99 [1]: 570 µM (≈ 277 µg/mL)
CMC [2]: 1500 µM
Ratio EC50 [3]: 4
CMC [4]: 17000 µM
EC50 [5]: 940 µM
CMC [6]: 18000 µM
slope of logCMC vs n [7]: -0.175
solubility [13]: 6900 µM (≈ 3350 µg/mL)
EC50 [8]: 230 µM
MIC99 (Candida albicans): 290 µM (≈ 141 µg/mL)
MIC99 (Neisseria gonorrhoeae): 12000 µM (≈ 5830 µg/mL)

CCCCCCCCCCCCCCCCCCCCCC(=O)NC(CCC(=O)O)(CCC(=O)O)CCC(=O)O
Ratio [9]: 1.7
MIC99 [1]: 490 µM (≈ 279 µg/mL)
CMC [2]: 13 µM
CMC [10]: 150 µM
solubility [14]: > 22000 µM
selectivity ratio [11]: 32
CMC [4]: 2000 µM
EC50 [5]: 250 µM
CMC [6]: 1500 µM
slope of logCMC vs n [7]: -0.175
selectivity ratio [12]: 52
solubility [13]: 79 µM (≈ 45 µg/mL)
EC50 [8]: 130 µM
MIC99 (Candida albicans): 7.7 µM (≈ 4.39 µg/mL)
MIC99 (Neisseria gonorrhoeae): 120 µM (≈ 68.4 µg/mL)

CCCCCCCCCCCCCCOC(=O)NC(CCC(=O)O)(CCC(=O)O)CCC(=O)O
MIC99 [1]: 6400 µM (≈ 3120 µg/mL)
Ratio EC50 [3]: 1.7
EC50 [5]: 620 µM
EC50 [8]: 370 µM
MIC99 (Candida albicans): 1600 µM (≈ 780 µg/mL)
MIC99 (Neisseria gonorrhoeae): 580 µM (≈ 283 µg/mL)

CCCCCCCCCCCCCCCCCCCC(=O)NC(CCC(=O)O)(CCC(=O)O)CCC(=O)O
Ratio [9]: 2
MIC99 [1]: 520 µM (≈ 282 µg/mL)
CMC [2]: 34 µM
selectivity ratio [11]: 21
CMC [4]: 3000 µM
EC50 [5]: 340 µM
CMC [6]: 3200 µM
slope of logCMC vs n [7]: -0.175
selectivity ratio [12]: 10
EC50 [8]: 170 µM
MIC99 (Candida albicans): 16 µM (≈ 8.67 µg/mL)
MIC99 (Neisseria gonorrhoeae): 130 µM (≈ 70.4 µg/mL)

CCCCCCCCCCCCCCCCOC(=O)NC(CCC(=O)O)(CCC(=O)O)CCC(=O)O
MIC99 [1]: 6000 µM (≈ 3090 µg/mL)
Ratio EC50 [3]: 2.6
CMC [4]: 6800 µM
EC50 [5]: 440 µM
CMC [6]: 6400 µM
EC50 [8]: 170 µM
MIC99 (Candida albicans): 47 µM (≈ 24.2 µg/mL)
MIC99 (Neisseria gonorrhoeae): 280 µM (≈ 144 µg/mL)

CCCCCCCCCCCCCCCCCCOC(=O)NC(CCC(=O)O)(CCC(=O)O)CCC(=O)O
MIC99 [1]: 1400 µM (≈ 761 µg/mL)
Ratio EC50 [3]: 2.7
CMC [4]: 2800 µM
EC50 [5]: 350 µM
CMC [6]: 2700 µM
EC50 [8]: 130 µM
MIC99 (Candida albicans): 180 µM (≈ 97.9 µg/mL)
MIC99 (Neisseria gonorrhoeae): 65 µM (≈ 35.3 µg/mL)

CCCCCCCCCCCCCCCCCCCCOC(=O)NC(CCC(=O)O)(CCC(=O)O)CCC(=O)O
MIC99 [1]: 1400 µM (≈ 801 µg/mL)
Ratio EC50 [3]: 2.2
CMC [4]: 500 µM
EC50 [5]: 280 µM
CMC [6]: 800 µM
EC50 [8]: 130 µM
MIC99 (Candida albicans): 1400 µM (≈ 801 µg/mL)
MIC99 (Neisseria gonorrhoeae): 120 µM (≈ 68.6 µg/mL)
